We go through 15 molecules from ChEMBL document CHEMBL5252514, “Conopeptide-Derived κ-Opioid Agonists (Conorphins): Potent, Selective, and Metabolic Stable Dynorphin A Mimetics with Antinociceptive Properties” (J Med Chem, 2016).

Each structure is given as a SMILES string. Where a SMILES comes first, the peptide text is derived from it. A value given as a limit tells only on which side of the number the result lay.

Series [1] has as its target T1, Kappa-type opioid receptor (Homo sapiens, UniProt P41145). Description: Displacement of [3H]U69593 from human kappa opioid receptor expressed in CHO-K1 cells incubated for 1 hr by 1450 microbeta scintillation counter analysis. The class given is cell-based. The method, boiled down: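 Membranes from transiently KOR-transfected CHO-K1 cells (~2 µg/well) used in SPA with 3H-U69,593 (1 nM). Competitor ranged 1 pM–10 µM in 50 mM Tris-HCl pH 7.4, 5 mM MgCl2, 0.1% BSA. Incubated 1 h at room temperature with shaking. Nonspecific binding defined with 10 µM dynorphin A. Sigmoidal dose-response fit; at least three independent experiments in triplicate.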

The target of series [2] is T1, Kappa-type opioid receptor. Description: Agonist activity at human kappa opioid receptor expressed in CHO-K1 cells assessed as inhibition of forskolin-stimulated cAMP production incubated for 30 mins by LANCE cAMP assay. It counts as cell-based. The gist of the method:
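Transiently KOR-transfected CHO-K1 cells taken 24 h post-transfection, 3,000 cells/well in HBSS stimulation buffer (0.1% BSA, 0.5 mM IBMX, 5 mM HEPES, pH 7.4). Forskolin (1 µM final) and ligand added, then 30 min at RT. LANCE Eu-cAMP tracer/anti-cAMP TR-FRET read after 1 h at RT. Sigmoidal dose-response fit.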
(In general: Cyclic AMP is a second messenger, typically raised through Gs and lowered through Gi signalling.)

A short description of series [3]: Metabolic stability in Wistar rat plasma assessed as half life by HPLC analysis. It counts as ADME, cell-free. The method, boiled down:
(§1)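 Peptide at 1 mg/mL in sterile PBS pH 7.4 was mixed 1:1 with thawed, centrifuged Wistar rat plasma supernatant and incubated at 37°C in triplicate. Samples at 0, 1, 2, 3, 4, 6 and 24 h were quenched with acetonitrile and then 2% TFA/water, and analysed by HPLC with inline electrospray MS.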

The target of series [4] is T1, Kappa-type opioid receptor. The experiment in a line: Agonist activity at human kappa opioid receptor expressed in CHO-K1 cells assessed as ERK phosphorylation incubated for 2 hrs by Alphascreen surefire method. It counts as cell-based. The gist of the method: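 CHO-K1 cells transiently transfected with KOR plasmid, harvested 24 h later, plated at 50,000 cells/well and settled 24 h, then serum-starved 12 h. Ligands in serum-free medium applied 10 min at room temperature. Lysates read by AlphaScreen SureFire phospho-ERK1/2 after 2 h at 37 °C. Curves fitted by sigmoidal dose-response.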

The species named for series [5] is Homo sapiens. The experiment in a line: Selectivity ratio, ratio of Ki for human KOR to Ki for human MOR.
For series [6], the species on record is Homo sapiens. Description: Selectivity ratio, ratio of Ki for human KOR to Ki for human NOP.
The species named for series [7] is Homo sapiens. Description: Selectivity ratio, ratio of Ki for human KOR to Ki for human DOR.
Series [8] can be described thus: Metabolic stability in Wistar rat plasma assessed as UrrQ[CHA]CC formation by measuring relative abundance measuring after 120 mins by HPLC analysis relative to control. It counts as ADME, cell-free. Particulars: 2 h. The method, boiled down:
as §1

The nature of series [9]: Metabolic stability in Wistar rat plasma assessed as UrrQ[CHA] formation by measuring relative abundance measuring after 120 mins by HPLC analysis relative to control. Particulars: 2 h. The class given is ADME, cell-free. The method, boiled down:
as §1

Series [10] in a line: Metabolic stability in Wistar rat plasma assessed as URR formation by measuring relative abundance measuring after 60 mins by HPLC analysis relative to control. The class given is ADME, cell-free. The settings on record: 1 h. The method, boiled down:
as §1

A short description of series [11]: Metabolic stability in Wistar rat plasma assessed as URRQ[CHA] formation by measuring relative abundance measuring after 60 mins by HPLC analysis relative to control. The class given is ADME, cell-free. Particulars: 1 h. The gist of the method: as §1
Series [12] can be described thus: Metabolic stability in Wistar rat plasma assessed as Q[CHA]CC formation by measuring relative abundance measuring after 60 mins by HPLC analysis relative to control. The class given is ADME, cell-free. Particulars: 1 h. The gist of the method: as §1

T1 sequence (P41145 whole entry): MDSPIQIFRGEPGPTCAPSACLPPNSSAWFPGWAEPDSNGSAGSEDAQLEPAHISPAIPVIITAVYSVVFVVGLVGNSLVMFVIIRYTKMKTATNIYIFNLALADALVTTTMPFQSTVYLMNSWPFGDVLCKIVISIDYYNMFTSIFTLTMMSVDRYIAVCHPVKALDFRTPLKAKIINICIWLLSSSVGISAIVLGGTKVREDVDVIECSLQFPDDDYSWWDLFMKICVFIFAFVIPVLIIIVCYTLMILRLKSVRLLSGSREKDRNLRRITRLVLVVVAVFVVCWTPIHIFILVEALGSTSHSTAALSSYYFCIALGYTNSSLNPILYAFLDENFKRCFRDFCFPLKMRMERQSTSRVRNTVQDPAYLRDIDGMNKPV

In turn, `N=C(N)NCCC[C@@H](NC(=O)[C@@H](CCCNC(=N)N)NC(=O)[C@@H]1CCCN1C(=O)c1ccccc1)C(=O)N[C@@H](CCC(N)=O)C(=O)N[C@H](C(=O)N[C@H]1CSSC[C@@H](C(N)=O)NC1=O)C1CCCCC1` registered an inhibitory constant (Ki) in series [1] of 0.48 nM. In addition, the EC50 in series [2] came to 0.39 nM; in series [4], 0.62 nM. Besides, the half-life in series [3] turned out to be 20 h. Also, the Ratio Ki in series [5], in series [6] and in series [7] was greater than 125000 each time.
The molecule `CC[C@H](C)[C@H](NC(=O)[C@H](CCC(N)=O)NC(=O)[C@H](CCCNC(=N)N)NC(=O)[C@H](CCCNC(=N)N)NC(=O)[C@@H]1CCC(=O)N1)C(=O)N[C@H]1CSSC[C@@H](C(N)=O)NC1=O` (HELM PEPTIDE1{[Glp].R.R.Q.I.C.C.[am]}$PEPTIDE1,PEPTIDE1,6:R3-7:R3$$$V2.0) yielded a Ki in [1] of 191 nM. In addition, the EC50 in series [2] stood at 1.9 nM; in series [4], 7490 nM. In addition, the half-life in series [3] is 3 h. Moreover, the Ratio Ki in [5], in [6] and in series [7] was greater than 250 in each case.
With `N=C(N)NCCC[C@@H](NC(=O)[C@@H]1CCC(=O)N1)C(=O)N[C@H](CCCNC(=N)N)C(=O)N[C@@H](CCC(N)=O)C(=O)N[C@@H](CC1CCCCC1)C(=O)N[C@H]1CSSC[C@@H](C(N)=O)NC1=O`, the Ki in series [1] is 3.9 nM. The EC50 was 12.6 nM in series [2] and 1100 nM in series [4]. In series [3], the half-life came out at 6 h. The Ratio Ki in series [5], in series [6] and in series [7] was greater than 10000 in each case. Besides, the figures for the Activity in [8] and in [9] were 1 and 0.1, respectively.
In the case of `CC[C@H](C)[C@H](NC(=O)[C@H](CCC(N)=O)NC(=O)[C@H](CCCNC(=N)N)NC(=O)[C@H](CCCNC(=N)N)NC(=O)[C@@H]1CSSC[C@H](NC(=O)[C@@H](N)CC(N)=O)C(=O)N1)C(=O)N[C@H]1CSSC[C@@H](C(N)=O)NC1=O` (HELM PEPTIDE1{N.C.C.R.R.Q.I.C.C.[am]}$PEPTIDE1,PEPTIDE1,2:R3-3:R3|PEPTIDE1,PEPTIDE1,8:R3-9:R3$$$V2.0), the Ki in series [1] is 80 nM. For the same molecule, the 50% effective concentration (EC50) in series [2] came out at 9450 nM; in series [4], 9850 nM. Further, in series [3], the half-life worked out at 0.25 h. For the same molecule, the Ratio Ki in [5], in series [6] and in series [7] was greater than 630 throughout.
For `CC[C@H](C)[C@H](NC(=O)[C@H](CCC(N)=O)NC(=O)[C@H](CCCNC(=N)N)NC(=O)[C@H](CCCNC(=N)N)NC(=O)[C@@H]1CSSC[C@H](NC(=O)[C@@H]2CCC(=O)N2)C(=O)N1)C(=O)N[C@H]1CSSC[C@@H](C(N)=O)NC1=O` (HELM PEPTIDE1{[Glp].C.C.R.R.Q.I.C.C.[am]}$PEPTIDE1,PEPTIDE1,2:R3-3:R3|PEPTIDE1,PEPTIDE1,8:R3-9:R3$$$V2.0), the Ki in series [1] amounted to 67.5 nM. Also, the EC50 was 11.5 nM in series [2] and 5860 nM in series [4]. For the same molecule, the half-life in series [3] worked out at 0.25 h. Moreover, the Ratio Ki in [5], in series [6] and in series [7] was greater than 630 each time.
`N=C(N)NCCC[C@@H](NC(=O)[C@@H](CCCNC(=N)N)NC(=O)[C@@H]1CCCN1C(=O)c1ccc(O)cc1)C(=O)N[C@@H](CCC(N)=O)C(=O)N[C@@H](CS)C(=O)N[C@@H](CC1CCCCC1)C(=O)N[C@H]1CSSC[C@@H](C(N)=O)NC1=O`: the inhibition constant (Ki) in [1] is 1.2 nM. Besides, the half-life in series [3] turned out to be 2 h.
For `COc1ccc(C(=O)N2CCC[C@H]2C(=O)N[C@H](CCCNC(=N)N)C(=O)N[C@H](CCCNC(=N)N)C(=O)N[C@@H](CCC(N)=O)C(=O)N[C@@H](CS)C(=O)N[C@@H](CC2CCCCC2)C(=O)N[C@H]2CSSC[C@@H](C(N)=O)NC2=O)cc1`, in that order: 0.59 nM and 2 h.
The matching figures for `N=C(N)NCCC[C@H](NC(=O)[C@@H](CCCNC(=N)N)NC(=O)[C@@H]1CCC(=O)N1)C(=O)N[C@@H](CCC(N)=O)C(=O)N[C@@H](CC1CCCCC1)C(=O)N[C@H]1CSSC[C@@H](C(N)=O)NC1=O`: 13 nM and 1.5 h.
Turning to `N=C(N)NCCC[C@@H](NC(=O)[C@@H]1Cc2ccccc2CN1)C(=O)N[C@H](CCCNC(=N)N)C(=O)N[C@@H](CCC(N)=O)C(=O)N[C@@H](CC1CCCCC1)C(=O)N[C@H]1CSSC[C@@H](C(N)=O)NC1=O`, the Ki in series [1] was 0.91 nM. In addition, the half-life in [3] turned out to be 0.75 h.
`N=C(N)NCCC[C@H](NC(=O)[C@@H]1CCC(=O)N1)C(=O)N[C@@H](CCCNC(=N)N)C(=O)N[C@@H](CCC(N)=O)C(=O)N[C@@H](CC1CCCCC1)C(=O)N[C@H]1CSSC[C@@H](C(N)=O)NC1=O` came in with an inhibition constant Ki in [1] of 6.7 nM. Further, the values for the EC50 in series [2] and in [4] were 15.2 nM and 1580 nM, respectively. In addition, the Activity in series [10] is 0.01; in series [11], 0.1; in series [12] it was 0.01. The half-life in series [3] was 1.5 h. The Ratio Ki in series [5], in series [6] and in [7] was greater than 10000 throughout.
With `CC[C@H](C)[C@H](NC(=O)[C@H](CCC(N)=O)NC(=O)[C@H](CCCNC(=N)N)NC(=O)[C@@H](N)CCCNC(=N)N)C(=O)N[C@H]1CSSC[C@@H](C(N)=O)NC1=O` (HELM PEPTIDE1{R.R.Q.I.C.C.[am]}$PEPTIDE1,PEPTIDE1,5:R3-6:R3$$$V2.0), the Ki in series [1] is 270 nM. Moreover, the half-life in series [3] amounted to 0.75 h.
Turning to `N=C(N)NCCC[C@H](NC(=O)[C@@H](CCCNC(=N)N)NC(=O)[C@@H](CCCNC(=N)N)NC(=O)[C@@H]1CCCN1C(=O)c1ccccc1)C(=O)N[C@@H](CC1CCCCC1)C(=O)N[C@H]1CSSC[C@@H](C(N)=O)NC1=O`, in series [1], the affinity corresponds to a Ki of 0.23 nM. Besides, in [3], the half-life turned out to be 12 h.
The molecule `N=C(N)NCCC[C@@H](NC(=O)c1cnc2ccccc2c1)C(=O)N[C@H](CCCNC(=N)N)C(=O)N[C@@H](CCC(N)=O)C(=O)N[C@@H](CC1CCCCC1)C(=O)N[C@H]1CSSC[C@@H](C(N)=O)NC1=O` displayed an inhibition constant (Ki) in series [1] of 0.71 nM. Further, the half-life in [3] turned out to be 0.75 h.
The matching figures for `N=C(N)NCCC[C@H](NC(=O)[C@H](CCCNC(=N)N)NC(=O)[C@@H]1CSSC[C@H](NC(=O)[C@@H](N)CC(N)=O)C(=O)N1)C(=O)N[C@@H](CCC(N)=O)C(=O)N[C@@H](Cc1cccc2ccccc12)C(=O)N[C@H]1CSSC[C@@H](C(N)=O)NC1=O` (HELM PEPTIDE1{N.C.C.R.R.Q.[O=C([C@H](Cc1cccc2ccccc12)N[*:1])[*:2]].C.C.[am]}$PEPTIDE1,PEPTIDE1,2:R3-3:R3|PEPTIDE1,PEPTIDE1,8:R3-9:R3$$$V2.0): 2.9 nM and less than 0.25 h.
The matching figures for `N=C(N)NCCC[C@H](NC(=O)[C@H](CCCNC(=N)N)NC(=O)[C@@H]1CSSC[C@H](NC(=O)[C@@H](N)CC(N)=O)C(=O)N1)C(=O)N[C@@H](CCC(N)=O)C(=O)N[C@@H](CC1CCCCC1)C(=O)N[C@H]1CSSC[C@@H](C(N)=O)NC1=O` (HELM PEPTIDE1{N.C.C.R.R.Q.[Cha].C.C.[am]}$PEPTIDE1,PEPTIDE1,2:R3-3:R3|PEPTIDE1,PEPTIDE1,8:R3-9:R3$$$V2.0): 1.3 nM and less than 0.25 h.

By Ki is commonly meant the dissociation constant of the complex between target and ligand, obtained from inhibition or displacement. High values mean lower affinity, low ones higher affinity. Usually EC50 stands for the concentration at which the effect is half-maximal. What is called half-life is the time needed for the level to fall by half in the phase considered.
